Source: ChEMBL document CHEMBL1137938, “Affinity and intrinsic efficacy (IE) of 5'-carbamoyl adenosine analogues for the A1 adenosine receptor--efforts towards the discovery of a chronic ventricular rate control agent for the treatment of atrial fibrillation (AF)” (Bioorg Med Chem Lett, 2004)

What was measured:
[1] = test system: Adenosine receptor A1 (Mesocricetus auratus); assay: Stimulation of binding of [35S]GTP uM)
[2] = Amount of tecadenoson present after 30 min in the liver S-9 assay as determined by mass specanalysis; trace; format: ADME, tissue-based; settings: human, 0.5 h
[3] = Compound remaining after incubation with 2 mg/mL of human liver microsomes at 37 degrees C for 30 min in a pH 7.4, 0.05 M phosphate buffer; format: ADME, Microsome
How it was run: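 Incubation with human liver microsomes at 2 mg/mL, 37 C, 30 min, in 0.05 M phosphate buffer pH 7.4 containing 5 mM MgCl2 and 2 mM NADPH; percentage of parent compound remaining recorded.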

[4] = Maximum concentration in rat plasma after 5 mg/kg oral gavage; format: ADME, organism-based; design: dose 5 mg/kg, route oral
How it was run: (§1)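 Rats dosed by oral gavage with parent at 5 mg/kg, or with bis-acetate prodrug at molar equivalents. Parent concentration in plasma followed over time. Cmax and AUC taken from the plasma profile. Oral bioavailability derived from AUC measurements.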

[5] = Plasma half life in rat after 5 mg/kg oral gavage; 6-8 hours; format: ADME, organism-based; design: dose 5 mg/kg, route oral
[6] = Concentration in rat plasma after 5 mg/kg oral gavage for 8 hours; format: ADME, organism-based; design: dose 5 mg/kg, route oral
How it was run: as §1

Cavia porcellus [7] = organism: Cavia porcellus; assay: Agonist-induced SH prolongation in guinea pig isolated heart was determined; 3-5 uM (Partial agonist); format: functional
[8] = Bioavailability in rat after 5 mg/kg oral gavage; format: ADME, organism-based; settings: in vivo, read-out: Bioavailabiility
How it was run: as §1

Cavia porcellus [9] = organism: Cavia porcellus; assay: Agonist-induced SH prolongation in guinea pig isolated heart was determined; 3-5 uM (Full agonist); format: functional
[10] = Amount of tecadenoson present after 30 min in the liver S-9 assay as determined by mass specanalysis; format: ADME, tissue-based; settings: human, 0.5 h
Cavia porcellus [11] = organism: Cavia porcellus; assay: Agonist-induced SH prolongation in guinea pig isolated heart was determined; 0.5-0.51 uM (Partial agonist); format: functional
Cavia porcellus [12] = organism: Cavia porcellus; assay: Agonist-induced SH prolongation in guinea pig isolated heart was determined; Inactive; format: functional
Cavia porcellus [13] = organism: Cavia porcellus; assay: Agonist-induced SH prolongation in guinea pig isolated heart was determined; format: functional
[14] = Amount of tecadenoson present after 30 min in the liver S-9 assay as determined by mass specanalysis; 1-2; format: ADME, tissue-based; settings: human, 0.5 h
Cavia porcellus [15] = organism: Cavia porcellus; assay: Agonist-induced SH prolongation in guinea pig isolated heart was determined; 0.5-1 uM (Partial agonist); format: functional, organism-based
[16] = Amount of tecadenoson present after 30 min in the liver S-9 assay as determined by mass specanalysis; -0.5 to 1; format: ADME, tissue-based; settings: human, 0.5 h

SMILES: CC(C)NC(=O)OC[C@H]1OC(n2cnc3c(N[C@@H]4CCOC4)ncnc32)[C@H](O)[C@@H]1O (stereo not given in full)
- [35S]GTPγS binding stimulation (% of CPA) [1]: 91%

SMILES: C=CCNC(=S)OC[C@H]1OC(n2cnc3c(N[C@@H]4CCOC4)ncnc32)[C@H](O)[C@@H]1O (stereo not given in full)
- [35S]GTPγS binding stimulation (% of CPA) [1]: 78%

SMILES: O[C@@H]1[C@@H](COC(=S)NC2CC2)OC(n2cnc3c(N[C@@H]4CCOC4)ncnc32)[C@@H]1O (stereo not given in full)
- [35S]GTPγS binding stimulation (% of CPA) [1]: 82%

SMILES: CNC(=O)OC[C@H]1OC(n2cnc3c(N[C@@H]4CCOC4)ncnc32)[C@H](O)[C@@H]1O (stereo not given in full)
- Activity [2]: Partially active
- remaining at 0.5 h [3]: ~100%
- Cmax [4]: 305 ng/mL
- half-life [5]: 8 h
- AUC at 8 h [6]: 698 ng·h/mL
- EC50 (Cavia porcellus [7]): 5 µM
- bioavailability [8]: 9%

SMILES: CCNC(=S)OC[C@H]1OC(n2cnc3c(N[C@@H]4CCOC4)ncnc32)[C@H](O)[C@@H]1O (stereo not given in full)
- EC50 (Cavia porcellus [9]): 5 µM
- [35S]GTPγS binding stimulation (% of CPA) [1]: 77%

SMILES: CCNC(=O)OC[C@H]1OC(n2cnc3c(N[C@@H]4CCOC4)ncnc32)[C@H](O)[C@@H]1O (stereo not given in full)
- [35S]GTPγS binding stimulation (% of CPA) [1]: 80%

SMILES: CNC(=S)OC[C@H]1OC(n2cnc3c(N[C@@H]4CCOC4)nc(Cl)nc32)[C@H](O)[C@@H]1O (stereo not given in full)
- Activity [10]: 0%
- remaining at 0.5 h [3]: 62%
- EC50 (Cavia porcellus [11]): 0.51 µM
- [35S]GTPγS binding stimulation (% of CPA) [1]: 77%

SMILES: C=CCNC(=O)OC[C@H]1OC(n2cnc3c(N[C@@H]4CCOC4)ncnc32)[C@H](O)[C@@H]1O (stereo not given in full)
- [35S]GTPγS binding stimulation (% of CPA) [1]: 48%

SMILES: CCCNC(=O)OC[C@H]1OC(n2cnc3c(N[C@@H]4CCOC4)ncnc32)[C@H](O)[C@@H]1O (stereo not given in full)
- [35S]GTPγS binding stimulation (% of CPA) [1]: 73%

SMILES: O=C(NC1CCCC1)OC[C@H]1OC(n2cnc3c(N[C@@H]4CCOC4)nc(Cl)nc32)[C@H](O)[C@@H]1O (stereo not given in full)
- EC50 (Cavia porcellus [7]): 5 µM
- [35S]GTPγS binding stimulation (% of CPA) [1]: 69%

SMILES: CCNC(=S)OC[C@H]1OC(n2cnc3c(N[C@@H]4CCOC4)nc(Cl)nc32)[C@H](O)[C@@H]1O (stereo not given in full)
- Activity [10]: 0%
- remaining at 0.5 h [3]: 41%
- EC50 (Cavia porcellus [11]): 0.51 µM
- [35S]GTPγS binding stimulation (% of CPA) [1]: 84%

SMILES: CCCCNC(=S)OC[C@H]1OC(n2cnc3c(N[C@@H]4CCOC4)ncnc32)[C@H](O)[C@@H]1O (stereo not given in full)
- EC50 (Cavia porcellus [12]): Not Active
- [35S]GTPγS binding stimulation (% of CPA) [1]: 70%

SMILES: O=C(NC1CCCC1)OC[C@H]1OC(n2cnc3c(N[C@@H]4CCOC4)ncnc32)[C@H](O)[C@@H]1O (stereo not given in full)
- EC50 (Cavia porcellus [7]): 5 µM

SMILES: CNC(=O)OC[C@H]1OC(n2cnc3c(N[C@@H]4CCOC4)nc(Cl)nc32)[C@H](O)[C@@H]1O (stereo not given in full)
- EC50 (Cavia porcellus [7]): 5 µM
- [35S]GTPγS binding stimulation (% of CPA) [1]: 77%

SMILES: O[C@@H]1[C@@H](COC(=S)NCc2ccccc2)OC(n2cnc3c(N[C@@H]4CCOC4)ncnc32)[C@@H]1O (stereo not given in full)
- [35S]GTPγS binding stimulation (% of CPA) [1]: 93%

SMILES: CCCCNC(=O)OC[C@H]1OC(n2cnc3c(N[C@@H]4CCOC4)ncnc32)[C@H](O)[C@@H]1O (stereo not given in full)
- EC50 (Cavia porcellus [13]): > 5 µM
- [35S]GTPγS binding stimulation (% of CPA) [1]: 49%

SMILES: O[C@@H]1[C@@H](COC(=S)NC2CCC2)OC(n2cnc3c(N[C@@H]4CCOC4)ncnc32)[C@@H]1O (stereo not given in full)
- [35S]GTPγS binding stimulation (% of CPA) [1]: 79%

SMILES: O=C(NC1CCC1)OC[C@H]1OC(n2cnc3c(N[C@@H]4CCOC4)ncnc32)[C@H](O)[C@@H]1O (stereo not given in full)
- [35S]GTPγS binding stimulation (% of CPA) [1]: 67%

SMILES: CN(C)C(=O)OC[C@H]1OC(n2cnc3c(N[C@@H]4CCOC4)ncnc32)[C@H](O)[C@@H]1O (stereo not given in full)
- [35S]GTPγS binding stimulation (% of CPA) [1]: 87%

SMILES: CC(C)NC(=S)OC[C@H]1OC(n2cnc3c(N[C@@H]4CCOC4)ncnc32)[C@H](O)[C@@H]1O (stereo not given in full)
- [35S]GTPγS binding stimulation (% of CPA) [1]: 84%

SMILES: CN(C)C(=S)OC[C@H]1OC(n2cnc3c(N[C@@H]4CCOC4)ncnc32)[C@H](O)[C@@H]1O (stereo not given in full)
- [35S]GTPγS binding stimulation (% of CPA) [1]: 85%

SMILES: CCCNC(=S)OC[C@H]1OC(n2cnc3c(N[C@@H]4CCOC4)ncnc32)[C@H](O)[C@@H]1O (stereo not given in full)
- Activity [14]: 2%
- remaining at 0.5 h [3]: 98%
- EC50 (Cavia porcellus [15]): 1 µM
- [35S]GTPγS binding stimulation (% of CPA) [1]: 89%

SMILES: O[C@@H]1[C@@H](COC(=S)NC2CCCC2)OC(n2cnc3c(N[C@@H]4CCOC4)ncnc32)[C@@H]1O (stereo not given in full)
- EC50 (Cavia porcellus [9]): 5 µM
- [35S]GTPγS binding stimulation (% of CPA) [1]: 95%

SMILES: O=C(NC1CC1)OC[C@H]1OC(n2cnc3c(N[C@@H]4CCOC4)ncnc32)[C@H](O)[C@@H]1O (stereo not given in full)
- [35S]GTPγS binding stimulation (% of CPA) [1]: 82%

SMILES: O=C(NC1CCCCC1)OC[C@H]1OC(n2cnc3c(N[C@@H]4CCOC4)ncnc32)[C@H](O)[C@@H]1O (stereo not given in full)
- [35S]GTPγS binding stimulation (% of CPA) [1]: 80%

SMILES: O[C@@H]1[C@@H](COC(=S)NC2CCCCC2)OC(n2cnc3c(N[C@@H]4CCOC4)ncnc32)[C@@H]1O (stereo not given in full)
- [35S]GTPγS binding stimulation (% of CPA) [1]: 82%

SMILES: OC[C@H]1O[C@@H](n2cnc3c(N[C@@H]4CCOC4)ncnc32)[C@H](O)[C@@H]1O [TECADENOSON]
- EC50 (Cavia porcellus [7]): < 0.5 µM

SMILES: CNC(=S)OC[C@H]1OC(n2cnc3c(N[C@@H]4CCOC4)ncnc32)[C@H](O)[C@@H]1O (stereo not given in full)
- Activity [16]: 1%
- remaining at 0.5 h [3]: 99%
- EC50 (Cavia porcellus [11]): 0.51 µM
- [35S]GTPγS binding stimulation (% of CPA) [1]: 77%

SMILES: O=C(NCc1ccccc1)OC[C@H]1OC(n2cnc3c(N[C@@H]4CCOC4)ncnc32)[C@H](O)[C@@H]1O (stereo not given in full)
- [35S]GTPγS binding stimulation (% of CPA) [1]: 44%

SMILES: CNC(=O)OC[C@H]1OC(n2cnc3c(N[C@@H]4CCOC4)ncnc32)[C@H](OC(C)=O)[C@@H]1OC(C)=O (stereo not given in full)
- Cmax [4]: 647 ng/mL
- AUC at 8 h [6]: 1340 ng·h/mL
